# Data: ChEMBL document CHEMBL4020827, “Targeting Multiple Effector Pathways in Pancreatic Ductal Adenocarcinoma with a G-Quadruplex-Binding Small Molecule” (J Med Chem, 2018)
# Legend:
# [1] = test system: PANC-1; assay: Effect on SMO gene expression in human PANC1 cells at 400 nM after 24 hrs by RNA sequence analysis relative to control; assay type: functional
# Method in brief: (§1)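 RNA-seq: cells seeded overnight in 60 mm plates (PANC-1 0.35 x 10^6, MIA PaCa-2 1.5 x 10^6 cells/well), then exposed to 400 nM compound for 6 or 24 h against untreated controls. Cell lines mycoplasma-free by RNA-capture ELISA and STR-profiled. Differentially expressed genes called at FDR < 0.1.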
# [2] = test system: MIA PaCa-2; assay: Effect on MAPK9 gene expression in human MIAPaCa2 cells at 400 nM after 24 hrs by RNA sequence analysis relative to control; assay type: functional
# [3] = test system: PANC-1; assay: Effect on PFKL gene expression in human PANC1 cells at 400 nM after 24 hrs by RNA sequence analysis relative to control; assay type: functional
# [4] = test system: PANC-1; assay: Effect on PRKCZ gene expression in human PANC1 cells at 400 nM after 24 hrs by RNA sequence analysis relative to control; assay type: functional; method in brief: as §1
# [5] = test system: MIA PaCa-2; assay: Effect on AKT1 gene expression in human MIAPaCa2 cells at 400 nM after 24 hrs by RNA sequence analysis relative to control; assay type: functional
# Method in brief: (§2)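 PANC-1 (0.35 x 10^6) or MIA PaCa-2 (1.5 x 10^6) cells seeded overnight in 60 mm plates, then exposed to 400 nM compound for 6 or 24 h; untreated cells as controls. Cells were mycoplasma-free and STR-certified. Differential expression by RNA-seq, called at FDR < 0.1.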
# [6] = test system: PANC-1; assay: Effect on TEAD4 gene expression in human PANC1 cells at 400 nM after 6 hrs by RNA sequence analysis relative to control; assay type: functional; method in brief: as §1
# [7] = test system: MIA PaCa-2; assay: Effect on TP73 gene expression in human MIAPaCa2 cells at 400 nM after 6 hrs by RNA sequence analysis relative to control; assay type: functional; method in brief: as §1
# [8] = test system: MIA PaCa-2; assay: Effect on ARF6 gene expression in human MIAPaCa2 cells at 400 nM after 6 hrs by RNA sequence analysis relative to control; assay type: functional; method in brief: as §2
# [9] = test system: MIA PaCa-2; assay: Effect on ROBO3 gene expression in human MIAPaCa2 cells at 400 nM after 6 hrs by RNA sequence analysis relative to control; assay type: functional; method in brief: as §1
# [10] = test system: MIA PaCa-2; assay: Effect on IGF2 gene expression in human MIAPaCa2 cells at 400 nM after 6 hrs by RNA sequence analysis relative to control; assay type: functional; method in brief: as §2
# [11] = test system: MIA PaCa-2; assay: Effect on AKT1S1 gene expression in human MIAPaCa2 cells at 400 nM after 6 hrs by RNA sequence analysis relative to control; assay type: functional; method in brief: as §2
# [12] = test system: PANC-1; assay: Effect on PIK3R3 gene expression in human PANC1 cells at 400 nM after 6 hrs by RNA sequence analysis relative to control; assay type: functional
# [13] = test system: PANC-1; assay: Effect on MAPK9 gene expression in human PANC1 cells at 400 nM after 24 hrs by RNA sequence analysis relative to control; assay type: functional
# [14] = test system: MIA PaCa-2; assay: Effect on ARF6 gene expression in human MIAPaCa2 cells at 400 nM after 24 hrs by RNA sequence analysis relative to control; assay type: functional; method in brief: as §2
# [15] = test system: MIA PaCa-2; assay: Effect on PARD6A gene expression in human MIAPaCa2 cells at 400 nM after 6 hrs by RNA sequence analysis relative to control; assay type: functional
# [16] = test system: MIA PaCa-2; assay: Growth inhibition of human MIAPaCa2 cells after 96 hrs by SRB assay; assay type: functional, cell-based; details: MIA PaCa-2, 96 h
# Method in brief: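 Cell lines kept at 37 °C, 5% CO2 in medium with 10% FBS and 2 mM L-glutamine. Compound dissolved in water, filter-sterilised, 10 mM stock diluted into media. Growth read by 96 h sulforhodamine B assay, absorbance at 540 nm. IC50 taken from mean absorbance per concentration as % of untreated wells, >3 individual determinations with standard deviations.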
# [17] = test system: MIA PaCa-2; assay: Antitumor activity against human MIAPaCa2 cells xenografted in CD-1 nude mouse assessed as change in tumor volume at 10 mg/kg, iv administered twice weekly for 4 weeks measured on day 29 relative to control; assay type: functional
# Method in brief: (§3)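 Female CD-1 nude mice (2-3 months, 20−25 g) given 5 x 10^6 MIA PaCa-2 cells subcutaneously in right flank with Matrigel; dosing began once tumors were established (approx. 13 days, mean 0.05 cm3). Eight mice/group, IV in saline twice weekly for 28 days (8 doses) against a saline group. Tumors measured by calliper (length × width × height × π/6), with body weight. Student's t test.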
# [18] = test system: PANC-1; assay: Effect on ULK1 gene expression in human PANC1 cells at 400 nM after 24 hrs by RNA sequence analysis relative to control; assay type: functional; method in brief: as §1
# [19] = test system: MIA PaCa-2; assay: Effect on PLXNA1 gene expression in human MIAPaCa2 cells at 400 nM after 6 hrs by RNA sequence analysis relative to control; assay type: functional
# [20] = Solubility of the compound in saline; assay type: physicochemical
# [21] = test system: PANC-1; assay: Effect on GLI4 gene expression in human PANC1 cells at 400 nM after 6 hrs by RNA sequence analysis relative to control; assay type: functional; method in brief: as §2
# [22] = test system: MIA PaCa-2; assay: Effect on MAPK11 gene expression in human MIAPaCa2 cells at 400 nM after 6 hrs by RNA sequence analysis relative to control; assay type: functional
# [23] = test system: PANC-1; assay: Effect on SHANK2 gene expression in human PANC1 cells at 400 nM after 6 hrs by RNA sequence analysis relative to control; assay type: functional; method in brief: as §1
# [24] = test system: MIA PaCa-2; assay: Antitumor activity against human MIAPaCa2 cells xenografted in CD-1 nude mouse assessed as change in tumor volume at 10 mg/kg, iv administered twice weekly for 4 weeks measured on day 62 relative to control; assay type: functional; method in brief: as §3
# [25] = test system: MIA PaCa-2; assay: Effect on RPTOR gene expression in human MIAPaCa2 cells at 400 nM after 24 hrs by RNA sequence analysis relative to control; assay type: functional; method in brief: as §1
# [26] = test system: PANC-1; assay: Effect on SHC2 gene expression in human PANC1 cells at 400 nM after 6 hrs by RNA sequence analysis relative to control; assay type: functional; method in brief: as §1
# [27] = test system: PANC-1; assay: Effect on AKT1S1 gene expression in human PANC1 cells at 400 nM after 6 hrs by RNA sequence analysis relative to control; assay type: functional; method in brief: as §2
# [28] = test system: PANC-1; assay: Effect on PIK3R3 gene expression in human PANC1 cells at 400 nM after 24 hrs by RNA sequence analysis relative to control; assay type: functional
# [29] = test system: PANC-1; assay: Effect on GLI2 gene expression in human PANC1 cells at 400 nM after 24 hrs by RNA sequence analysis relative to control; assay type: functional; method in brief: as §2
# [30] = test system: PANC-1; assay: Effect on FASN gene expression in human PANC1 cells at 400 nM after 6 hrs by RNA sequence analysis relative to control; assay type: functional; method in brief: as §2
# [31] = Selectivity ratio of IC50 for human MCF7 cells to IC50 for human MIAPaCa2 cells; assay type: functional
# [32] = Toxicity in iv dosed CD-1 nude mouse assessed as death measured up to 72 hrs; assay type: organism-based; details: in vivo
# Method in brief: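 CD1 nude mice, two per group, given single IV doses in saline (10, 20, 30, 35, 40, 45, 50 and 60 mg/kg), with repeat dosing weekly. Watched for adverse effects for up to 72 h. Tolerated dose taken as highest cohort in which all mice survived without observed ill-effects.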
# [33] = test system: PANC-1; assay: Effect on MAPK12 gene expression in human PANC1 cells at 400 nM after 6 hrs by RNA sequence analysis relative to control; assay type: functional
structure (smiles),measurement,setting,value
O=C1c2ccc3c4c(c(NCCN5CCCC5)cc(c24)C(=O)N1CCCN1CCOCC1)C(=O)N(CCCN1CCOCC1)C3=O,log2FC,[1],-0.82
same,log2FC,[2],-0.6
same,log2FC,[3],-0.98
same,log2FC,[4],-1.23
same,log2FC,[5],-0.98
same,log2FC,[6],-0.23
same,log2FC,[7],-2.36
same,log2FC,[8],-0.89
same,log2FC,[9],-0.86
same,log2FC,[10],-2.72
same,log2FC,[11],-0.54
same,log2FC,[12],-0.16
same,log2FC,[13],-0.75
same,log2FC,[14],-0.54
same,log2FC,[15],-0.83
same,IC50,[16],7 nM
same,Activity,[17],-53.3%
same,log2FC,[18],-0.81
same,log2FC,[19],-0.98
same,solubility,[20],> 10000 µg/mL
same,log2FC,[21],-1.26
same,log2FC,[22],-0.53
same,log2FC,[23],-1.65
same,Activity,[24],-51.7%
same,log2FC,[25],-0.68
same,log2FC,[26],-0.52
same,log2FC,[27],-0.11
same,log2FC,[28],-0.54
same,log2FC,[29],0.38
same,log2FC,[30],-0.73
same,Ratio IC50,[31],>20
same,MTD at 72 h,[32],45 to 50 mg/kg
same,log2FC,[33],-0.75
